Test results: ChEMBL document CHEMBL1212776, “Novel ambler class A carbapenem-hydrolyzing beta-lactamase from a Pseudomonas fluorescens isolate from the Seine River, Paris, France” (Antimicrob Agents Chemother, 2010)
In brackets after ≈: the same amount, converted by molar mass.

B1: Beta-lactamase (Pseudomonas fluorescens), D2WFL1 (protein)
chain: MARPSKLALSFSLLLPFLPFTSFAETWPQGDIARQKIVKLEKDFGGRIGVSAIDTGANRTFDFRADERFPLCSSFKGFLAGAVLSHSQQQEGLLEKRIDYKNRVMEPHSPISAQHSSTGMTVAQLAAAALQYSDNGATNLLLENVLGGPAGMTTFMRTLGDTTFRLDRWELELNSAIPGDDRDTSTPHAIARSLQKIALGEALQTAPRQQLVDWLIGNTTGGARIRAGVPVEWVVGDKTGTCGVYGTANDYAVIWPKTSAPIVLAIYTAKPNKEDKHSDAVIAEVTRAVLESFE

Legend:
[1] = system: Escherichia coli; assay: Antimicrobial activity against Escherichia coli DH10B by Etest; assay type: functional
Method in brief: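 MIC by Etest, interpreted per CLSI recommendations. Reference strain E. coli DH10B without recombinant plasmid; cultures grown in Trypticase soy broth at 37°C for 18 h.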

[2] = system: Pseudomonas fluorescens; assay: Activity at Pseudomonas fluorescens PF-1 beta-lactamase BIC-1 expressed in Escherichia coli DH10B carrying pSau1
[3] = system: Pseudomonas fluorescens; assay: Antimicrobial activity against Pseudomonas fluorescens isolate PF-1 expressing beta-lactamase BIC-1 by Etest; assay type: functional
Method in brief: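 MIC for isolate PF-1 by Etest, interpreted per CLSI recommendations. Cultures grown in Trypticase soy broth, 37°C, 18 h.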

[4] = system: Escherichia coli; assay: Antimicrobial activity against Escherichia coli DH10B harbouring recombinant plasmid pSau1 expressing beta-lactamase BIC-1 from Pseudomonas fluorescens PF-1 by Etest; assay type: functional
[5] = system: Pseudomonas fluorescens; assay: Antimicrobial activity against Pseudomonas fluorescens isolate PF-1 expressing beta-lactamase BIC-1 by Etest in presence of 4 ug/ml of clavulanic acid; assay type: functional
Method in brief: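 MIC for isolate PF-1 by Etest, with clavulanic acid held at a fixed 4 μg/ml and the β-lactam varied. Interpreted per CLSI recommendations.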

[6] = system: Escherichia coli; assay: Antimicrobial activity against Escherichia coli DH10B by Etest in presence of 4 ug/ml of clavulanic acid; assay type: functional
Method in brief: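 Etest MIC with clavulanic acid held at a fixed 4 μg/ml alongside the β-lactam, read per CLSI recommendations. Strain E. coli DH10B; cultures grown in TS broth at 37°C for 18 h.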

[7] = system: Escherichia coli; assay: Antimicrobial activity against Escherichia coli DH10B harbouring recombinant plasmid pSau1 expressing beta-lactamase BIC-1 from Pseudomonas fluorescens PF-1 by Etest in presence of 4 ug/ml of clavulanic acid; assay type: functional
[8] = Inhibition of Pseudomonas fluorescens PF-1 beta-lactamase BIC-1 expressed in Escherichia coli DH10B carrying pSau1
Method in brief: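 BIC-1 purified from E. coli DH10B(pSau1) lysate by S-Sepharose flowthrough, then Q-Sepharose with a 0–500 mM NaCl gradient. Enzyme preincubated with varied inhibitor (clavulanate, tazobactam or sulbactam) for 3 min at 30°C. Then 100 μM benzylpenicillin added. IC50 is the inhibitor concentration halving the hydrolysis rate.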

[9] = target: Carbapenem-hydrolyzing beta-lactamase KPC (Klebsiella pneumoniae, UniProt Q9F663); assay: Inhibition of carbapenem-resistant Klebsiella pneumoniae carbepenem-hydrolyzing beta-lactamase KPC-1
Carbapenem-hydrolyzing beta-lactamase KPC, sequence (Q9F663 whole entry): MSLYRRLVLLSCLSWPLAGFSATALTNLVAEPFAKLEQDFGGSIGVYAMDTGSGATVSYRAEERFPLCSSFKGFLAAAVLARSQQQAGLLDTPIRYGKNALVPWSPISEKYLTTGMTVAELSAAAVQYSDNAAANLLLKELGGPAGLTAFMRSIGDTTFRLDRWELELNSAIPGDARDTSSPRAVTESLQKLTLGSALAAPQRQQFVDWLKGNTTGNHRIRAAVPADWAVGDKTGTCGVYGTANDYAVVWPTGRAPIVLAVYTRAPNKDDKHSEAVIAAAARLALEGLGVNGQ

[10] = substrate: CCN1CCN(C(=O)N[C@@H](C(=O)N[C@@H]2C(=O)N3[C@@H]2SC(C)(C)[C@@H]3C(=O)O)c2ccccc2)C(=O)C1=O; assay: (§1) Ratio of Kcat to Km of Pseudomonas fluorescens PF-1 beta-lactamase BIC-1 expressed in Escherichia coli DH10B using nitrocefin hydrolysis
Method in brief: (§2)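 Cells from overnight 37°C TS broth culture with amoxicillin and kanamycin were sonicated. Enzyme purified by S-Sepharose (malonate pH 6.1), then Q-Sepharose (bis-Tris pH 7.2, 0–500 mM NaCl gradient), and dialyzed into 50 mM sodium phosphate pH 7. kcat and Km measured on the purified enzyme. Values are means of three independent experiments; SD within 10%.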

[11] = substrate: O=C(Cc1cccs1)N[C@@H]1C(=O)N2C(C(=O)[O-])=C(C[n+]3ccccc3)CS[C@H]12; assay: as §1; method in brief: as §2
[12] = substrate: C[C@H]1[C@H](NC(=O)/C(=N\OC(C)(C)C(=O)O)c2csc(N)n2)C(=O)N1S(=O)(=O)O; assay: as §1; method in brief: as §2
[13] = substrate: C[C@@H](O)[C@H]1C(=O)N2C(C(=O)O)=C(S[C@@H]3CN[C@H](C(=O)Nc4cccc(C(=O)O)c4)C3)[C@H](C)[C@H]12; assay: as §1; method in brief: as §2
[14] = substrate: CO/N=C(\C(=O)N[C@@H]1C(=O)N2C(C(=O)O)=C(COC(N)=O)CS[C@H]12)c1ccco1; assay: as §1; method in brief: as §2
[15] = substrate: Cc1onc(-c2ccccc2)c1C(=O)N[C@@H]1C(=O)N2[C@@H]1SC(C)(C)[C@@H]2C(=O)O; assay: as §1; method in brief: as §2
[16] = substrate: CC1(C)S[C@@H]2[C@H](NC(=O)Cc3ccccc3)C(=O)N2[C@H]1C(=O)O; assay: as §1; method in brief: as §2
[17] = substrate: C[C@@H](O)[C@H]1C(=O)N2C(C(=O)O)=C(SCCNC=N)C[C@H]12; assay: as §1; method in brief: as §2
[18] = substrate: CC1(C)S[C@@H]2[C@H](NC(=O)[C@H](C(=O)O)c3ccsc3)C(=O)N2[C@H]1C(=O)O; assay: as §1; method in brief: as §2
[19] = substrate: CC(=O)OCC1=C(C(=O)O)N2C(=O)[C@@H](NC(=O)Cc3cccs3)[C@H]2SC1; assay: as §1; method in brief: as §2
[20] = substrate: C[C@@H](O)[C@H]1C(=O)N2C(C(=O)O)=C(S[C@@H]3CN[C@H](C(=O)N(C)C)C3)[C@H](C)[C@H]12; assay: as §1; method in brief: as §2
[21] = substrate: CC1(C)S[C@@H]2[C@H](NC(=O)[C@H](N)c3ccccc3)C(=O)N2[C@H]1C(=O)O; assay: as §1; method in brief: as §2
[22] = substrate: CO[C@@]1(NC(=O)Cc2cccs2)C(=O)N2C(C(=O)O)=C(COC(N)=O)CS[C@@H]21; assay: as §1; method in brief: as §2
[23] = substrate: CO/N=C(\C(=O)N[C@@H]1C(=O)N2C(C(=O)O)=C(COC(C)=O)CS[C@H]12)c1csc(N)n1; assay: as §1; method in brief: as §2
[24] = substrate: CO[C@@]1(NC(=O)C(C(=O)O)c2ccc(O)cc2)C(=O)N2C(C(=O)O)=C(CSc3nnnn3C)CO[C@@H]21; assay: as §1; method in brief: as §2

Molecule	MIC [1]	Km [2]	kcat [2]	MIC [3]	MIC [4]	also measured
CO[C@@]1(NC(=O)C(C(=O)O)c2ccc(O)cc2)C(=O)N2C(C(=O)O)=C(CSc3nnnn3C)CO[C@@H]21 (some centres undefined) [MOXALACTAM]	0.12 µg/mL (≈ 0.231 µM)	1700 µM	3 s⁻¹	> 256 µg/mL	0.12 µg/mL	–
C[C@@H](O)[C@H]1C(=O)N2C(C(=O)O)=C(S[C@@H]3CN[C@H](C(=O)Nc4cccc(C(=O)O)c4)C3)[C@H](C)[C@H]12	0.12 µg/mL (≈ 0.252 µM)	10 µM	2 s⁻¹	> 16 µg/mL	0.25 µg/mL	–
CO/N=C(\C(=O)N[C@@H]1C(=O)N2C(C(=O)O)=C(COC(N)=O)CS[C@H]12)c1ccco1 [CEFUROXIME]	0.5 µg/mL (≈ 1.18 µM)	> 1000 µM	9 s⁻¹	> 256 µg/mL	16 µg/mL	–
CCN1CCN(C(=O)N[C@@H](C(=O)N[C@@H]2C(=O)N3[C@@H]2SC(C)(C)[C@@H]3C(=O)O)c2ccccc2)C(=O)C1=O [PIPERACILLIN]	1 µg/mL (≈ 1.93 µM)	175 µM	40 s⁻¹	4 µg/mL (≈ 7.73 µM)	256 µg/mL	–
C[C@@H](O)[C@H]1C(=O)N2C(C(=O)O)=C(SCCNC=N)C[C@H]12 [IMIPENEM ANHYDROUS]	–	300 µM	50 s⁻¹	> 16 µg/mL	–	MIC [5]: > 16 µg/mL; MIC [6]: 0.12 µg/mL
C[C@@H](O)[C@H]1C(=O)N2C(C(=O)O)=C(S[C@@H]3CN[C@H](C(=O)N(C)C)C3)[C@H](C)[C@H]12 [MEROPENEM]	0.12 µg/mL (≈ 0.313 µM)	12 µM	1 s⁻¹	> 16 µg/mL	0.25 µg/mL	–
CC1(C)S[C@@H]2[C@H](NC(=O)[C@H](N)c3ccccc3)C(=O)N2[C@H]1C(=O)O	–	1150 µM	185 s⁻¹	–	–	–
CO/N=C(\C(=O)N[C@@H]1C(=O)N2C(C(=O)O)=C(COC(C)=O)CS[C@H]12)c1csc(N)n1 [CEFOTAXIME]	0.12 µg/mL (≈ 0.263 µM)	2200 µM	20 s⁻¹	> 32 µg/mL	0.5 µg/mL	–
CC(C)(O/N=C(\C(=O)N[C@@H]1C(=O)N2C(C(=O)[O-])=C(C[n+]3ccccc3)CS[C@H]12)c1csc(N)n1)C(=O)O [CEFTAZIDIME]	0.5 µg/mL (≈ 0.915 µM)	–	–	2 µg/mL (≈ 3.66 µM)	0.5 µg/mL	–
CC1(C)S[C@@H]2[C@H](NC(=O)[C@H](N)c3ccc(O)cc3)C(=O)N2[C@H]1C(=O)O [AMOXICILLIN]	4 µg/mL (≈ 10.9 µM)	–	–	> 256 µg/mL	> 256 µg/mL	MIC [5]: > 256 µg/mL; MIC [7]: 16 µg/mL; MIC [6]: 4 µg/mL
CO[C@@]1(NC(=O)Cc2cccs2)C(=O)N2C(C(=O)O)=C(COC(N)=O)CS[C@@H]21 [CEFOXITIN]	1 µg/mL (≈ 2.34 µM)	825 µM	1 s⁻¹	> 256 µg/mL	4 µg/mL	–
CC1(C)S[C@@H]2[C@H](NC(=O)[C@H](C(=O)O)c3ccsc3)C(=O)N2[C@H]1C(=O)O [TICARCILLIN]	4 µg/mL (≈ 10.4 µM)	250 µM	15 s⁻¹	> 256 µg/mL	> 256 µg/mL	MIC [5]: > 256 µg/mL; MIC [7]: 128 µg/mL; MIC [6]: 4 µg/mL
CC1(C)S[C@@H]2[C@H](NC(=O)Cc3ccccc3)C(=O)N2[C@H]1C(=O)O	–	48 µM	31 s⁻¹	–	–	–
Cc1onc(-c2ccccc2)c1C(=O)N[C@@H]1C(=O)N2[C@@H]1SC(C)(C)[C@@H]2C(=O)O	–	110 µM	15 s⁻¹	–	–	–
C[C@H]1[C@H](NC(=O)/C(=N\OC(C)(C)C(=O)O)c2csc(N)n2)C(=O)N1S(=O)(=O)O [AZTREONAM]	–	> 1000 µM	35 s⁻¹	> 256 µg/mL	16 µg/mL	–
O=C(O)[C@H]1/C(=C/CO)O[C@@H]2CC(=O)N21 [CLAVULANIC ACID]	–	–	–	–	–	IC50 [8]: 30 µM; IC50 [9]: 10.5 µM
CC(=O)OCC1=C(C(=O)O)N2C(=O)[C@@H](NC(=O)Cc3cccs3)[C@H]2SC1 [CEPHALOTHIN]	2 µg/mL (≈ 5.04 µM)	550 µM	250 s⁻¹	> 256 µg/mL	128 µg/mL	–
O=C(Cc1cccs1)N[C@@H]1C(=O)N2C(C(=O)[O-])=C(C[n+]3ccccc3)CS[C@H]12	–	770 µM	170 s⁻¹	–	–	–
CO/N=C(\C(=O)N[C@@H]1C(=O)N2C(C(=O)[O-])=C(C[N+]3(C)CCCC3)CS[C@H]12)c1csc(N)n1	–	–	–	> 16 µg/mL	0.12 µg/mL	–
C[C@]1(Cn2ccnn2)[C@H](C(=O)O)N2C(=O)C[C@H]2S1(=O)=O [TAZOBACTAM]	–	–	–	–	–	IC50 [8]: 6.5 µM
B1	–	–	–	–	–	kcat/Km [10]: 210000 M⁻¹ s⁻¹; kcat/Km [11]: 220000 M⁻¹ s⁻¹; kcat/Km [12]: < 35000 M⁻¹ s⁻¹; kcat/Km [13]: 200000 M⁻¹ s⁻¹; kcat/Km [14]: < 9000 M⁻¹ s⁻¹; kcat/Km [15]: 100000 M⁻¹ s⁻¹; kcat/Km [16]: 660000 M⁻¹ s⁻¹; kcat/Km [17]: 170000 M⁻¹ s⁻¹; kcat/Km [18]: 60000 M⁻¹ s⁻¹; kcat/Km [19]: 500000 M⁻¹ s⁻¹; kcat/Km [20]: 80000 M⁻¹ s⁻¹; kcat/Km [21]: 160000 M⁻¹ s⁻¹; kcat/Km [22]: 1000 M⁻¹ s⁻¹; kcat/Km [23]: 9000 M⁻¹ s⁻¹; kcat/Km [24]: 1000 M⁻¹ s⁻¹
